Measurements: ChEMBL document CHEMBL1275272, “Synthesis, characterization and antimicrobial activity of some disubstituted 1,3,4-oxadiazoles carrying 2-(aryloxymethyl)phenyl moiety” (2010)
Converted amounts (≈) assume the structure as drawn.

Tests used:
Type in all cases: functional
[1] = test system: Aspergillus flavus; experiment: Antifungal activity against Aspergillus flavus after 16 to 18 hrs by serial dilution method; settings: for MIC: Aspergillus flavus
How it was run: (§1)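 The test compound was dissolved in DMF and serially diluted. A standard drop of the prepared microbial culture was added to each dilution, and tubes were incubated at 37 °C for 16–18 h. MIC was taken as the highest dilution that stayed clear with no visible turbidity.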

[2] = test system: Trichophyton mentagrophytes; experiment: Antifungal activity against Trichophyton mentagrophytes after 16 to 18 hrs by serial dilution method; settings: for MIC: Trichophyton mentagrophytes
[3] = test system: Aspergillus fumigatus; experiment: Antifungal activity against Aspergillus fumigatus after 16 to 18 hrs by serial dilution method; settings: for MIC: Aspergillus fumigatus
[4] = test system: Klebsiella pneumoniae; experiment: Antibacterial activity against Klebsiella pneumoniae after 16 to 18 hrs by serial dilution method; settings: for MIC: Klebsiella pneumoniae
[5] = test system: Pseudomonas aeruginosa; experiment: Antibacterial activity against Pseudomonas aeruginosa after 16 to 18 hrs by serial dilution method; settings: for MIC: Pseudomonas aeruginosa; how it was run: as §1
[6] = test system: Escherichia coli; experiment: Antibacterial activity against Escherichia coli after 16 to 18 hrs by serial dilution method; settings: for MIC: Escherichia coli; how it was run: as §1
[7] = test system: Staphylococcus aureus; experiment: Antibacterial activity against Staphylococcus aureus after 16 to 18 hrs by serial dilution method; settings: for MIC: Staphylococcus aureus; how it was run: as §1
[8] = test system: Talaromyces marneffei; experiment: Antifungal activity against Penicillium marneffei after 16 to 18 hrs by serial dilution method; settings: for MIC: Talaromyces marneffei; how it was run: as §1

| Compound | inhibition zone (IZ) [1] [mm] | MIC [1] [µg/mL] | inhibition zone (IZ) [2] [mm] | MIC [2] [µg/mL] | inhibition zone (IZ) [3] [mm] | MIC [3] [µg/mL] | inhibition zone (IZ) [4] [mm] | MIC [4] [µg/mL] | inhibition zone (IZ) [5] [mm] | MIC [5] [µg/mL] | inhibition zone (IZ) [6] [mm] | MIC [6] [µg/mL] | inhibition zone (IZ) [7] [mm] | MIC [7] [µg/mL] | inhibition zone (IZ) [8] [mm] | MIC [8] [µg/mL] |
| --- | --- | --- | --- | --- | --- | --- | --- | --- | --- | --- | --- | --- | --- | --- | --- | --- |
| Cc1ccc(OCc2ccccc2-c2nn(CN3CCOCC3)c(=S)o2)cc1 | 11 | 12.5 (≈ 31.4 µM) | 11 | 12.5 (≈ 31.4 µM) | 11 | 12.5 (≈ 31.4 µM) | 11 | 12.5 (≈ 31.4 µM) | 11 | 12.5 (≈ 31.4 µM) | 11 | 12.5 (≈ 31.4 µM) | 11 | 12.5 (≈ 31.4 µM) | 11 | 12.5 (≈ 31.4 µM) |
| Cc1ccccc1OCc1ccccc1-c1nn(CNc2cccc(C(F)(F)F)c2)c(=S)o1 | 16 | 6.25 (≈ 13.3 µM) | 16 | 6.25 (≈ 13.3 µM) | 16 | 6.25 (≈ 13.3 µM) | 16 | 6.25 (≈ 13.3 µM) | 16 | 6.25 (≈ 13.3 µM) | 16 | 6.25 (≈ 13.3 µM) | 16 | 6.25 (≈ 13.3 µM) | 16 | 6.25 (≈ 13.3 µM) |
